In ChEMBL document CHEMBL1138355, “Amine-guanidine switch: a promising approach to improve DNA binding and antiproliferative activities” (J Med Chem, 2007):
The source made the active and inactive calls. The calls are words filed in the database; no cut-off is given here.

Legend:
DNA [1] = experiment: Binding affinity to calf thymus DNA assessed as thermal stability in BPE buffer at 2 uM; format: nucleic-acid assay; conditions: Bos taurus
HT-29 = experiment: Antiproliferative activity against human HT29 cells after 72 hrs; format: functional, cell-based; conditions: HT-29, 72 h
Outline: (§1)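 Cells grown in DMEM with 10% calf serum and 1 mM pyruvate, seeded at 5000 cells/well, left 24 h, then given increasing concentrations from DMSO stock in triplicate (DMSO-only controls) for 72 h. CellTiter 96 aqueous one-solution reagent added for 3 h at 37 °C, A540 read. IC50 taken as the concentration halving cell number versus controls, from triplicate means.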

DNA [2] = experiment: Binding affinity to calf […] DNA assessed as thermal stability in cacodylate buffer at 12 uM; format: nucleic-acid assay
LNCaP = experiment: Antiproliferative activity against human LnCAP cells after 72 hrs; format: functional, cell-based
PC-3 = experiment: Antiproliferative activity against human PC3 cells after 72 hrs; format: functional, cell-based; conditions: PC-3, 72 h
DNA [3] = experiment: Binding affinity to calf […] DNA assessed as thermal stability in cacodylate buffer containing 0.1 M NaCl at 12 uM; format: nucleic-acid assay
BT-474 [4] = experiment: Antiproliferative activity against human BT474 cells after 72 hrs; format: functional, cell-based; conditions: BT-474, 72 h
SK-BR-3 = experiment: Antiproliferative activity against human SKBR3 cells after 72 hrs; format: functional, cell-based; conditions: SK-BR-3, 72 h; outline: as §1
T47D = experiment: Antiproliferative activity against human T47D cells after 72 hrs; format: functional, cell-based; outline: as §1
Caspase-7 (Homo sapiens) = target: T1, Caspase-7 (Homo sapiens) (UniProt P55210); experiment: Increase in caspase 7 activation in human SKBR3 cells at 20 uM after 24 hrs; format: cell-based; conditions: SK-BR-3
T1 sequence (whole entry): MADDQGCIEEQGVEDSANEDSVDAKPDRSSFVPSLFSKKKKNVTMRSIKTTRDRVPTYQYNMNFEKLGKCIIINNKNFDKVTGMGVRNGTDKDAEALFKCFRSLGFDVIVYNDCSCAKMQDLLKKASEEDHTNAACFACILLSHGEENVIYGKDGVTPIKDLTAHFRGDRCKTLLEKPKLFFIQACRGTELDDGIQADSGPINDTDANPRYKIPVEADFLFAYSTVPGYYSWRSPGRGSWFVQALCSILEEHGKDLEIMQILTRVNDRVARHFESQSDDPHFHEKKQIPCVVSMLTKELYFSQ
Outline: (§2)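 SKBR3 cells seeded at 10^4 per well and exposed to compounds at 20 µM for 24 h. Controls run with and without 0.2% DMSO. Caspase-3/7 activity measured in homogeneous lysates with Caspase-Glo 3/7 reagent as luciferase luminescence.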

Caspase-3 (Homo sapiens) = target: T2, Caspase-3 (Homo sapiens) (UniProt P42574); experiment: Increase in caspase 3 activation in human SKBR3 cells at 20 uM after 24 hrs; format: cell-based; conditions: SK-BR-3; outline: as §2
T2 sequence (whole entry): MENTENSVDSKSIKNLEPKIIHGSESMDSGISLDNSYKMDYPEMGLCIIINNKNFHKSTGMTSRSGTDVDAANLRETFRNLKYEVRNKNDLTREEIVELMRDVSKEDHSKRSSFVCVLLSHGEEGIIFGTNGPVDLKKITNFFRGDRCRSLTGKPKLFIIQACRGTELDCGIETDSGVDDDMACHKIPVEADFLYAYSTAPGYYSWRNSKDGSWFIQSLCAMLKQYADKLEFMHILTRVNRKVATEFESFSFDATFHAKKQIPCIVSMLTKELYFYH

BT-474 [5] = experiment: Antitumor activity against human BT474 cells xenografted in gamma C null NOG/SCID mouse assessed as reduction in tumor volume at 60 mg/kg, ip after 44 days; format: functional; set-up: scale not given: the % may be the effect or the level left; conditions: route intraperitoneal
Outline: (§3)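 5 × 10^6 BT474 cells in Matrigel injected subcutaneously into the mammary gland of NOG/SCID mice. Once xenografts were established (10–15 days), mice got intraperitoneal doses in 0.9% NaCl every 3 days; controls got vehicle on the same schedule. Tumours measured by caliper, volume = 0.52(length × width²), five mice per group, percent volume change at day 44.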

BT-474 [6] = experiment: Antitumor activity against human BT474 cells xenografted gamma C null NOG/SCID mouse assessed as reduction in tumor volume at 20 mg/kg, ip after 44 days; format: functional; set-up: scale not given: the % may be the effect or the level left; conditions: route intraperitoneal; outline: as §3

SMILES	ΔTm (DNA [1]) [°C]	IC50 (HT-29) [µM]	ΔTm (DNA [2]) [°C]	IC50 (LNCaP) [µM]	IC50 (PC-3) [µM]	ΔTm (DNA [3]) [°C]	IC50 (BT-474 [4]) [µM]	IC50 (SK-BR-3) [µM]	IC50 (T47D) [µM]	Activity (Caspase-7 (Homo sapiens))	Activity (Caspase-3 (Homo sapiens))	Tm (DNA [1]) [°C]	Activity (BT-474 [5]) [%]	Activity (BT-474 [6]) [%]
N=C(N)NCc1ccc2c(c1)Cc1ccccc1-2	0	32.4	1	27.5	24	0	19.1	15.7	6.9	–	–	–	–	–
N=C(N)NCc1ccc2ccc3cccc4ccc1c2c34	8.1	39.8	19	93.3	43.7	6	33.9	11	43.7	–	–	–	–	–
CN1CCN(c2ccc3[nH]c(-c4ccc5[nH]c(-c6ccc(O)cc6)nc5c4)nc3c2)CC1	9	–	25.1	–	–	12	–	–	–	–	–	–	–	–
NCc1c2ccccc2cc2ccccc12	3	–	9	–	–	1	–	25.5	–	inactive	inactive	–	–	–
N=C(N)NCc1ccccc1	0.1	> 100	0.1	43.7	> 100	0	47.9	> 40	83.2	inactive	inactive	–	–	–
N=C(N)NCc1cccs1	0.1	> 100	0	64.6	> 100	0	95.5	> 40	85.1	–	–	–	–	–
NCc1ccccc1 [BENZYLAMINE]	0	–	0.1	–	–	0	–	> 40	–	inactive	inactive	–	–	–
N=C(N)NCc1c2ccccc2cc2ccccc12	6.1	> 100	15	3.5	10	4	19.1	1.9	29.5	Active	Active	–	–	–
N=C(N)NCCCCNCc1ccc2ccc3cccc4ccc1c2c34	–	30.9	34.2	9.3	7.9	12	16.2	1.9	2.2	Active	Active	> 100	73	32
NCc1ccc2c(c1)Cc1ccccc1-2	1	–	0.1	–	–	0	–	> 40	–	inactive	inactive	–	–	–
N=C(N)NCCCCCCNCc1ccc2ccc3cccc4ccc1c2c34	–	–	34.1	–	–	12	29.2	4.8	2.2	–	–	> 100	–	–
NCCCCNCc1ccc2ccc3cccc4ccc1c2c34	20.2	–	32.1	–	–	10	–	4.2	–	–	–	–	–	–
NCCCCNCc1c2ccccc2cc2ccccc12	13.1	–	26	–	–	8	–	3.3	–	–	–	–	–	–
NCc1cccs1	0.1	–	0	–	–	0	–	> 40	–	–	–	–	–	–
N=C(N)NCCCCNCc1c2ccccc2cc2ccccc12	15.1	79.4	28.1	28.2	13.8	9	14.5	2.3	30.9	–	–	–	–	–
N=C(N)NCCCNCCCCNCCCNCc1ccc2ccc3cccc4ccc1c2c34	–	–	39.1	–	–	16	34.6	25.3	8	inactive	inactive	> 100	–	–
NCc1ccc2ccc3cccc4ccc1c2c34	5	–	15	–	–	3	–	12	–	–	–	–	–	–
CCBr	8.1	–	21	–	–	5	–	–	–	–	–	–	–	–
